These results are taken from ChEMBL document CHEMBL1255365, “In vitro antifungal susceptibility and molecular characterization of clinical isolates of Fusarium verticillioides (F. moniliforme) and Fusarium thapsinum” (2008).

≈ marks a conversion by molar mass, not a printed value.

What all share (assay type): functional
Experiment [1] in a line: Antifungal activity against Fusarium thapsinum by microdilution method. Conditions: Gibberella thapsina. The gist of the method:
(§1)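 Clinical isolates grown on potato dextrose agar for 7 days at 25°C. Susceptibility tested by modified NCCLS (2002) broth microdilution reference method for filamentous fungi. Final inoculum 4 × 10^3 to 5 × 10^4 conidia/ml. Final drug ranges: 64–0.12 μg/ml for fluconazole and flucytosine, 128–0.25 μg/ml for micafungin, 16–0.03 μg/ml for the other azoles, amphotericin B and terbinafine.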
For orientation: In broth dilution the organism is exposed to a series of concentrations in liquid medium.

In experiment [2] the test system is Fusarium verticillioides. The experiment can be described thus: Antifungal activity against Fusarium moniliforme clade 1 by microdilution method. The gist of the method: as §1
In experiment [3] the test system is Fusarium verticillioides. Briefly: Antifungal activity against Fusarium moniliforme clade 2 by microdilution method. Summed up:
as §1

Experiment [4] relates to Fusarium verticillioides. The experiment can be described thus: Antifungal activity against Fusarium moniliforme clade 3 by microdilution method. Summed up: as §1

As to `CCC(C)n1ncn(-c2ccc(N3CCN(c4ccc(OCC5COC(Cn6cncn6)(c6ccc(Cl)cc6Cl)O5)cc4)CC3)cc2)c1=O` (configuration not stated) [ITRACONAZOLE], the MIC (in general, the smallest concentration in the dilution series that meets the test's criterion for growth inhibition) is over 16 µg/mL in experiment [1], 12.7 µg/mL (≈ 18 µM) against Fusarium verticillioides [2], over 16 µg/mL with Fusarium verticillioides [3] and over 16 µg/mL against Fusarium verticillioides [4].

For `CC[C@@H]([C@H](C)O)n1ncn(-c2ccc(N3CCN(c4ccc(OC[C@@H]5CO[C@@](Cn6cncn6)(c6ccc(F)cc6F)C5)cc4)CC3)cc2)c1=O` [POSACONAZOLE], the minimum inhibitory concentration (MIC) in experiment [1] is over 16 µg/mL; against Fusarium verticillioides [2], 0.79 µg/mL (≈ 1.13 µM); in the experiment with Fusarium verticillioides [3], 0.89 µg/mL (≈ 1.27 µM); in the experiment on Fusarium verticillioides [4], 1 µg/mL (≈ 1.43 µM).

For `CN(C/C=C/C#CC(C)(C)C)Cc1cccc2ccccc12` [TERBINAFINE], the minimal inhibitory concentration (MIC) in experiment [1] came to 0.44 µg/mL (≈ 1.51 µM); against Fusarium verticillioides [2] it was 0.21 µg/mL (≈ 0.721 µM); in the experiment with Fusarium verticillioides [3], 0.31 µg/mL (≈ 1.06 µM); with Fusarium verticillioides [4], 0.25 µg/mL (≈ 0.858 µM).

As to `C[C@@H](c1nc(-c2ccc(C#N)cc2)cs1)[C@](O)(Cn1cncn1)c1ccc(F)cc1F` [RAVUCONAZOLE], the minimal inhibitory concentration (MIC) in experiment [1] stood at 18.4 µg/mL (≈ 42 µM); with Fusarium verticillioides [2] it was 1.45 µg/mL (≈ 3.31 µM); with Fusarium verticillioides [3] it was 2.24 µg/mL (≈ 5.12 µM); against Fusarium verticillioides [4] it was 4 µg/mL (≈ 9.14 µM).

For the molecule `CC(=O)N1CCN(c2ccc(OCC3COC(Cn4ccnc4)(c4ccc(Cl)cc4Cl)O3)cc2)CC1` (configuration not stated) [KETOCONAZOLE], the MIC was over 16 µg/mL in experiment [1], 2 µg/mL (≈ 3.76 µM) in the experiment with Fusarium verticillioides [2], 8 µg/mL (≈ 15.1 µM) against Fusarium verticillioides [3] and 8 µg/mL (≈ 15.1 µM) with Fusarium verticillioides [4].

As for `C[C@@H](n1cnc2cc(Cl)ccc2c1=O)[C@](O)(Cn1cncn1)c1ccc(F)cc1F` [ALBACONAZOLE], the minimum inhibitory concentration (MIC) in experiment [1] was 18.4 µg/mL (≈ 42.6 µM); with Fusarium verticillioides [2] it was 3.03 µg/mL (≈ 7.02 µM); against Fusarium verticillioides [3] it was 3.56 µg/mL (≈ 8.24 µM); against Fusarium verticillioides [4] it was 5.66 µg/mL (≈ 13.1 µM).

`C[C@@H](c1ncncc1F)[C@](O)(Cn1cncn1)c1ccc(F)cc1F` [VORICONAZOLE]: the MIC in experiment [1] amounted to 2.64 µg/mL (≈ 7.56 µM); with Fusarium verticillioides [2], 2 µg/mL (≈ 5.73 µM); in the experiment on Fusarium verticillioides [3], 2.83 µg/mL (≈ 8.1 µM); in the experiment with Fusarium verticillioides [4], 2 µg/mL (≈ 5.73 µM).

As to `C[C@@H]1[C@H](O)[C@@H](C)/C=C/C=C/C=C/C=C/C=C/C=C/C=C/[C@H](O[C@@H]2O[C@H](C)[C@@H](O)[C@H](N)[C@@H]2O)C[C@@H]2O[C@](O)(C[C@@H](O)C[C@@H](O)[C@H](O)CC[C@@H](O)C[C@@H](O)CC(=O)O[C@H]1C)C[C@H](O)[C@H]2C(=O)O` [AMPHOTERICIN B], the MIC amounted to 2.64 µg/mL (≈ 2.86 µM) in experiment [1], 2.41 µg/mL (≈ 2.61 µM) in the experiment on Fusarium verticillioides [2], 2.24 µg/mL (≈ 2.42 µM) against Fusarium verticillioides [3] and 2 µg/mL (≈ 2.16 µM) against Fusarium verticillioides [4].
